The source of these data is article PMC3329872 (Bioorganic & medicinal chemistry letters, 2012).

“And” between values parts separate entries of the source, which are not always exact repeats. Equal entries are not always repeated. “Also recorded” adds a separate entry of the source. Where only a bound is given, the exact number is not on record here.

T2 sequence (P00747 581-810 limits assumed, species assumed): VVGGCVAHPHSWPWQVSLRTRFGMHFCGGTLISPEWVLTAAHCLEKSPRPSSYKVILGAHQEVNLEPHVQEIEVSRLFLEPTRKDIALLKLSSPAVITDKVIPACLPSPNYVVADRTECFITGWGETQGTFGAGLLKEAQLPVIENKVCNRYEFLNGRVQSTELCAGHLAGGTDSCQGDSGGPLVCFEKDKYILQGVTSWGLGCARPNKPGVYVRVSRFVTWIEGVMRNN
T2 sequence (P00747 97-580 partner limits assumed, species assumed): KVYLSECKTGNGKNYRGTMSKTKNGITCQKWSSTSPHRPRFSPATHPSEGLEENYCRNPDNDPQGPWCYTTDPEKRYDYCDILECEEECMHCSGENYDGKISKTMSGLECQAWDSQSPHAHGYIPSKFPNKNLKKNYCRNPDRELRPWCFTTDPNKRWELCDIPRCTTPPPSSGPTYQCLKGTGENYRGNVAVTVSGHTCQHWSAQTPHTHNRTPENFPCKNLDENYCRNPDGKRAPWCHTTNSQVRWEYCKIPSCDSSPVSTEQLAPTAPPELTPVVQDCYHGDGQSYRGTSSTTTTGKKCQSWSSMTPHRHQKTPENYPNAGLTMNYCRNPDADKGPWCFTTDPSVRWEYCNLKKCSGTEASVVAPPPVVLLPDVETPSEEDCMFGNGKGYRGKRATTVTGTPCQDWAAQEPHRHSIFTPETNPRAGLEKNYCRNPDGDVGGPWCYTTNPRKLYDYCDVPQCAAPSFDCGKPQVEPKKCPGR

The first assay concerns the target T1, trypsin (Bos taurus, UniProt P00760).
T1 sequence (P00760 24-246): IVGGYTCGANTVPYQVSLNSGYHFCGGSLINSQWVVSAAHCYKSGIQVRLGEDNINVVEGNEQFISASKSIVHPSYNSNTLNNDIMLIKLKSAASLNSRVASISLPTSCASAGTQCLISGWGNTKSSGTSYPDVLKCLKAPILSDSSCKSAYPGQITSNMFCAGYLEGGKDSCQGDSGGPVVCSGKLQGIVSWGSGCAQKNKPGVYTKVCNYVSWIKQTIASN
Briefly: Trypsin enzymatic inhibition assay. Type of assay: biochemical.
Conditions: not given
The gist of the method: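 Chromogenic substrate level was chosen from the Km determination. Rate of absorbance change at 405 nm was recorded immediately after enzyme addition. Velocities at various inhibitor concentrations were fitted to a 4-parameter logistic equation.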
For the molecule `N/C(=N\O)c1nc(Cl)c(NCC(=O)OCc2ccccc2)nc1N` [Compound 7], the half-maximal inhibitory concentration (IC50) (commonly the concentration needed to halve the response being measured) is > 250 µM.
On the same count and under the same terms, the result for `N=C(N)NC(=O)c1nc(Cl)c(N)nc1N` [amiloride, 3,5 diamino-6-chloro-N-(diaminomethylene) pyrazinecarboximide] reads > 250 µM; that for `N=C(N)c1nc(Cl)c(NCC(=O)O)nc1N` [Compound 2], > 250 µM; that for `NC(N)=NC(=O)c1ncc(NCC(=O)O)nc1N` [Compound 1-H], > 250 µM.
Same read-out and setting: the value for `N/C(=N\O)c1nc(Cl)c(NCC(=O)O)nc1N` [Compound 8] was > 250 µM.
Still for that read-out and setting: the result for `N=C(N)NC(=O)c1nc(Cl)c(NCC(=O)O)nc1N` [Compound 1] reads > 250 µM; that for `NC(N)=NC(=O)c1nc(Cl)c(NCC(=O)OCc2ccccc2)nc1N` [Compound 14], > 250 µM; that for `N/C(=N\O)c1ncc(NCC(=O)O)nc1N` [Compound 8-H], > 250 µM.
As to `N=C(N)c1ncc(NCC(=O)O)nc1N` [Compound 2-H], the IC50 is > 250 µM.
Same read-out and setting: the value for `NC(=O)c1nc(Cl)c(NCC(=O)OCc2ccccc2)nc1N` [Compound 12] was > 250 µM; that for `N=C(N)c1nc(Cl)c(NCC(=O)OCc2ccccc2)nc1N` [Compound 11] was > 250 µM.

For the next assay, the system named is U87 glioma cells. Briefly: Cell death assay: lactate dehydrogenase. Type of assay: cell-based. To be noted: LDH assay, human U87 glioma cells; concentration and time given in the cell. The gist of the method: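 U87 glioma cells plated at ten thousand per well and exposed to test compound for 24–48 h at 37°C, 5% CO2. Cell death read as cytosolic LDH released from dying cells, measured with a commercial LDH kit per the manufacturer's protocol.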
As to `N/C(=N\O)c1nc(Cl)c(NCC(=O)OCc2ccccc2)nc1N` [Compound 7], the Cytoxicity result is “Not cytotoxic”.
Consider `N=C(N)NC(=O)c1nc(Cl)c(N)nc1N` [amiloride, 3,5 diamino-6-chloro-N-(diaminomethylene) pyrazinecarboximide], for which the Cytoxicity is 50% cytotoxic at 250μM by 24h.
With `N=C(N)c1nc(Cl)c(NCC(=O)O)nc1N` [Compound 2], the Cytoxicity entry is recorded as “do not demonstrate glioma cytotoxicity; also recorded: Not cytotoxic”.
Same read-out and setting: the result for `NC(N)=NC(=O)c1ncc(NCC(=O)O)nc1N` [Compound 1-H] reads “Not cytotoxic”; that for `N/C(=N\O)c1nc(Cl)c(NCC(=O)O)nc1N` [Compound 8], “Not cytotoxic”.
Same read-out and setting: the value for `N=C(N)NC(=O)c1nc(Cl)c(NCC(=O)O)nc1N` [Compound 1] was “do not demonstrate glioma cytotoxicity; also recorded: Not cytotoxic”; that for `NC(N)=NC(=O)c1nc(Cl)c(NCC(=O)OCc2ccccc2)nc1N` [Compound 14] was “cytotoxic and 50% cytotoxic at 100μM by 24h”; that for `N/C(=N\O)c1ncc(NCC(=O)O)nc1N` [Compound 8-H] was “Not cytotoxic”.
As to `N=C(N)c1ncc(NCC(=O)O)nc1N` [Compound 2-H], the Cytoxicity entry is “Not cytotoxic”.
Still for that read-out and setting: the result for `NC(=O)c1nc(Cl)c(NCC(=O)OCc2ccccc2)nc1N` [Compound 12] reads “Not cytotoxic”; that for `N=C(N)c1nc(Cl)c(NCC(=O)OCc2ccccc2)nc1N` [Compound 11], “cytotoxic and 50% cytotoxic at 250μM by 72h”.

The next assay has as its target T2, plasmin (Homo sapiens, UniProt P00747). The assay is described as follows: Plasmin enzymatic inhibition assay. Type of assay: biochemical.
Conditions: not given
Take `N/C(=N\O)c1ncc(NCC(=O)O)nc1N` [Compound 8-H]: the IC50 was determined as 230 µM.

The same assay, now with this note: read-out: Plasmin IC50; 22°C, pH 7.4, substrate tosyl-Gly-Pro-Lys-pNA.
As for `N=C(N)c1nc(Cl)c(NCC(=O)O)nc1N` [Compound 2], the IC50 is > 250 µM.
Still for that read-out and setting: the result for `NC(=O)c1nc(Cl)c(NCC(=O)OCc2ccccc2)nc1N` [Compound 12] reads > 150 µM.

In a further assay the target is T2, plasmin.
Assay: not given
To be noted: read-out: plasmin IC50; cited from earlier work.
As for `N=C(N)NC(=O)c1nc(Cl)c(N)nc1N` [amiloride, 3,5 diamino-6-chloro-N-(diaminomethylene) pyrazinecarboximide], the IC50 is > 1000 µM.

Another assay concerns human malignant glioma cells.
Assay: not given
To be noted: cited from earlier work.
On to `N=C(N)NC(=O)c1nc(Cl)c(N)nc1N` [amiloride, 3,5 diamino-6-chloro-N-(diaminomethylene) pyrazinecarboximide], for which the “concentration causing caspase-independent, non-apoptotic cell death” value was ~ 200 μM.

The target in another assay is tPA (Homo sapiens, UniProt P00750).
tPA, sequence (P00750 36-562, species assumed): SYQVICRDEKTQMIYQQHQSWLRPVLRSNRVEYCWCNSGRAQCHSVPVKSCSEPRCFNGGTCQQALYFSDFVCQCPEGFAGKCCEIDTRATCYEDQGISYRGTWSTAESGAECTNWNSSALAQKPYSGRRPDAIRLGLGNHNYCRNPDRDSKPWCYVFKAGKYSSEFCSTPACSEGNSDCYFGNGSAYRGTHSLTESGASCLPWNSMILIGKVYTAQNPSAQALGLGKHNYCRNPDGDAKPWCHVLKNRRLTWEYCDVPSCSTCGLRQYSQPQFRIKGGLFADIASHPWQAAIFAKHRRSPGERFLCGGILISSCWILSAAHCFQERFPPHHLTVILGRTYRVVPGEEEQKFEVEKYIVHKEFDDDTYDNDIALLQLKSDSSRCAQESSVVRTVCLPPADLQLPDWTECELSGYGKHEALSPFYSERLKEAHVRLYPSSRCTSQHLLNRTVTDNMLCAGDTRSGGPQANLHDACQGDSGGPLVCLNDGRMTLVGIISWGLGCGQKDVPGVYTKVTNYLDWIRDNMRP
Assay: not given
To be noted: read-out: tPA IC50; cited from earlier work.
For the molecule `N=C(N)NC(=O)c1nc(Cl)c(N)nc1N` [amiloride, 3,5 diamino-6-chloro-N-(diaminomethylene) pyrazinecarboximide], the 50% inhibitory concentration (IC50) was > 1000 µM.
